Experiments:
Plasmodium berghei [1] = assay: In vivo antimalarial activity against Plasmodium berghei in mice (Mus musculus) as maximum dose tolerated; format: functional
How it was run: (§1)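 Peters 4-day suppression test, mice in groups of five, P. berghei given intravenously. DFMO 2% in drinking water for four nights (Mon-Thu), starting about 4-6 h after infection. Analogues given intraperitoneally at 8:30, 12:30 and 16:30 on three consecutive days (Tue-Thu). Dose reported as highest tolerated, highest tested, or giving maximum response. Cures judged as survival beyond 4 months with parasite-free Giemsa blood smears.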

Plasmodium berghei [2] = assay: In vivo antimalarial activity against Plasmodium berghei infected mice (Mus musculus) as cures surviving after 4 months; format: functional
How it was run: (§2)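 Standard 4-day suppression test: mice in groups of five infected intravenously with P. berghei; treatment began about 4-6 h after infection. Co-treatment with DFMO as 2% solution in drinking water for four nights, plus analogue given intraperitoneally three times daily (8:30, 12:30, 16:30) on three consecutive days. Cure means survival beyond 4 months with parasite-free Giemsa-stained blood smears on periodic examination.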

Plasmodium falciparum = assay: In vitro antimalarial activity against Plasmodium falciparum; format: functional, organism-based
How it was run: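 P. falciparum clone D6 (Sierra Leone strain) grown in human O+ erythrocytes, 1% erythrocyte suspension, starting parasitemia about 0.5%. Analogues dissolved in culture medium and filter-sterilized. After 24 h of exposure, [3H]hypoxanthine (1 µCi) was added and its incorporation measured after a further 18-24 h. IC50 is the concentration (µM) inhibiting incorporation by 50%.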

Plasmodium berghei [3] = assay: In vivo antimalarial activity against Plasmodium berghei in mice (Mus musculus) as maximum dose tested; format: functional; how it was run: as §1
Plasmodium berghei [4] = assay: In vivo antimalarial activity against Plasmodium berghei in mice (Mus musculus) as dose required for Emax; format: functional; how it was run: as §1
Plasmodium berghei [5] = assay: In vivo antimalarial activity as increased survival (%max) against Plasmodium berghei in mice (Mus musculus); format: functional; how it was run: as §2

Compound: Cl.Cl.Cl.Cl.Clc1ccc(CNCCCNCCCCCCCCNCCCNCc2ccc(Cl)cc2)cc1
- Dose (Plasmodium berghei [1]): 3 mg/kg
- Cured (Plasmodium berghei [2]): 60%
- IC50 (Plasmodium falciparum): 0.5 µM

Compound: c1ccc(NCCCNCCCCCCCNCCCNc2ccccc2)cc1
- IC50 (Plasmodium falciparum): 0.5 µM

Compound: Cl.Cl.Cl.Cl.c1ccc(CNCCCNCCCCCCNCCCNCc2ccccc2)cc1
- Dose (Plasmodium berghei [3]): 30 mg/kg
- IC50 (Plasmodium falciparum): 5.3 µM

Compound: NCCCNCCCCCCCCNCCCN
- IC50 (Plasmodium falciparum): 1800 µM

Compound: CS(=O)(=O)c1ccc(CNCCCNCCCCCCCNCCCNCc2ccc(S(C)(=O)=O)cc2)cc1
- IC50 (Plasmodium falciparum): 86 µM

Compound: c1cc(CNCCCNCCCCCCCNCCCNCc2ccsc2)cs1
- IC50 (Plasmodium falciparum): 3.9 µM

Compound: NCCCNCCCCCCCCNCCCNCc1ccccc1
- IC50 (Plasmodium falciparum): 64 µM

Compound: c1ccc(CNCCCCNCCCCCCCNCCCCNCc2ccccc2)cc1
- IC50 (Plasmodium falciparum): 3.2 µM

Compound: Cl.Cl.Cl.Cl.c1ccc(CNCCCNCCCCCCCCCNCCCNCc2ccccc2)cc1
- Dose (Plasmodium berghei [4]): 10 mg/kg
- Cured (Plasmodium berghei [2]): 60%
- IC50 (Plasmodium falciparum): 0.7 µM

Compound: Cl.Cl.Cl.Cl.c1ccc(CNCCNCCCCCCCCNCCNCc2ccccc2)cc1
- Max increase (Plasmodium berghei [5]): 45%
- Dose (Plasmodium berghei [3]): 30 mg/kg
- IC50 (Plasmodium falciparum): 0.3 µM

Compound: CC(N)CCNCCCCCCCNCCC(C)N (stereo unspecified)
- IC50 (Plasmodium falciparum): > 20 µM

Compound: c1ccc(CNCCNCCCCCCCNCCNCc2ccccc2)cc1
- IC50 (Plasmodium falciparum): 1.4 µM

Compound: COc1ccc(CNCCCNCCCCCCCNCCCNCc2ccc(OC)cc2)cc1
- IC50 (Plasmodium falciparum): 2.5 µM

Compound: c1ccc(CNCCNCCCCCCNCCNCc2ccccc2)cc1
- IC50 (Plasmodium falciparum): 4.5 µM

Compound: COc1ccc(CNCCCNCCCCCCCCNCCCNCc2ccc(OC)cc2)cc1
- IC50 (Plasmodium falciparum): 1.3 µM

Compound: c1ccc(CCNCCCNCCCCCCCNCCCNCCc2ccccc2)cc1
- IC50 (Plasmodium falciparum): 1.9 µM

Compound: Cl.Cl.Cl.Cl.c1ccc(CNCCCNCCCCCCCNCCCNCc2ccccc2)cc1
- Dose (Plasmodium berghei [4]): 15 mg/kg
- Cured (Plasmodium berghei [2]): 100%
- IC50 (Plasmodium falciparum): 3 µM

Compound: Cl.Cl.Cl.Cl.c1ccc(CNCCCNCCCCCNCCCNCc2ccccc2)cc1
- Max increase (Plasmodium berghei [5]): 30%
- Dose (Plasmodium berghei [3]): 30 mg/kg
- IC50 (Plasmodium falciparum): 6.7 µM

Compound: Clc1ccc(CNCCCNCCCCCCCNCCCNCc2ccc(Cl)cc2)cc1
- IC50 (Plasmodium falciparum): 1.4 µM

Compound: Oc1ccc(CNCCCNCCCCCCCCNCCCNCc2ccc(O)cc2)cc1
- IC50 (Plasmodium falciparum): 5.7 µM

Compound: C(CCCNCCCNCC1CCCCC1)CCCNCCCNCC1CCCCC1
- IC50 (Plasmodium falciparum): 1.8 µM

Compound: CCCCNCCCNCCCCCCCCNCCCNCCCC
- IC50 (Plasmodium falciparum): 30 µM

Compound: c1ccc2c(CNCCCNCCCCCCCCNCCCNCc3cccc4ccccc34)cccc2c1
- IC50 (Plasmodium falciparum): 0.34 µM

Compound: CC(NCCCNCCCCCCCNCCCNC(C)c1ccccc1)c1ccccc1 (stereo unspecified)
- IC50 (Plasmodium falciparum): 4.8 µM

Compound: CS(=O)(=O)c1ccc(CNCCCNCCCCCCCCNCCCNCc2ccc(S(C)(=O)=O)cc2)cc1
- IC50 (Plasmodium falciparum): 20 µM

Compound: CCc1ccc(CNCCCNCCCCCCCNCCCNCc2ccc(CC)cc2)cc1.Cl.Cl.Cl.Cl
- Dose (Plasmodium berghei [3]): 30 mg/kg
- IC50 (Plasmodium falciparum): 1.8 µM

Compound: CCc1ccc(CNCCCNCCCCCCCCNCCCNCc2ccc(CC)cc2)cc1
- IC50 (Plasmodium falciparum): 1.4 µM

Compound: c1csc(CNCCCNCCCCCCCNCCCNCc2cccs2)c1
- IC50 (Plasmodium falciparum): 4.5 µM

Compound: c1ccc(CNCCCCNCCCCCCCCNCCCCNCc2ccccc2)cc1
- IC50 (Plasmodium falciparum): 5.3 µM

Compound: Cl.Cl.Cl.Cl.c1ccc(CNCCCNCCCCNCCCNCc2ccccc2)cc1
- Max increase (Plasmodium berghei [5]): 30%
- Dose (Plasmodium berghei [3]): 30 mg/kg
- IC50 (Plasmodium falciparum): 14 µM

Compound: NCCCNCCCCCCCNCCCNCc1ccccc1
- IC50 (Plasmodium falciparum): 330 µM

Compound: CSc1ccc(CNCCCNCCCCCCCNCCCNCc2ccc(SC)cc2)cc1
- IC50 (Plasmodium falciparum): 3 µM

Compound: c1ccc(CNCCNCCCCCCCCCCNCCNCc2ccccc2)cc1
- IC50 (Plasmodium falciparum): 0.3 µM

Compound: CC(CCNCCCCCCCNCCC(C)NCc1ccccc1)NCc1ccccc1.Cl.Cl.Cl.Cl (stereo unspecified)
- Dose (Plasmodium berghei [3]): 100 mg/kg
- IC50 (Plasmodium falciparum): 2.6 µM

Compound: CSc1ccc(CNCCCNCCCCCCCCNCCCNCc2ccc(SC)cc2)cc1
- IC50 (Plasmodium falciparum): 0.6 µM

Compound: Cl.Cl.Cl.Cl.c1ccc(CNCCCNCCCCCCCCNCCCNCc2ccccc2)cc1
- Dose (Plasmodium berghei [4]): 10 mg/kg
- Cured (Plasmodium berghei [2]): 80%
- IC50 (Plasmodium falciparum): 0.8 µM

Compound: Cl.Cl.Cl.Cl.c1ccc(CNCCCNCCCCCCCCCCNCCCNCc2ccccc2)cc1
- Dose (Plasmodium berghei [1]): 3 mg/kg
- Cured (Plasmodium berghei [2]): 40%
- IC50 (Plasmodium falciparum): 0.5 µM

Compound: NCCCNCCCCCCCNCCCN
- IC50 (Plasmodium falciparum): 4300 µM

Compound: c1ccc(CCCNCCCNCCCCCCCNCCCNCCCc2ccccc2)cc1
- IC50 (Plasmodium falciparum): 0.3 µM

Compound: Cl.Cl.Cl.Cl.c1ccc(CNCCCNCCCCCCCCCCCCNCCCNCc2ccccc2)cc1
- Dose (Plasmodium berghei [1]): 10 mg/kg
- IC50 (Plasmodium falciparum): 0.2 µM

Compound: Oc1ccc(CNCCCNCCCCCCCNCCCNCc2ccc(O)cc2)cc1
- IC50 (Plasmodium falciparum): 27 µM

Source: ChEMBL document CHEMBL1125840, “Antimalarial polyamine analogues” (J Med Chem, 1991)
